Measured values taken from article PMC7384665 (Bioorganic & medicinal chemistry, 2020).
Like-named read-outs stand apart in the source and are kept apart here.

What was measured:
Recombinant FTase = Recombinant FTase (Rattus norvegicus, UniProt Q02293+Q04631); experiment: FTase enzyme assay; assay type: biochemical; details: for FTase inhibitory activity: concentrations as high as 100 μM, data not shown
Recombinant GGTase I = Recombinant GGTase I (Rattus norvegicus, UniProt P53610+Q04631); experiment: GGTase I enzyme assay; assay type: biochemical
Recombinant GGTase I, sequence (P53610 whole entry, one chain of several): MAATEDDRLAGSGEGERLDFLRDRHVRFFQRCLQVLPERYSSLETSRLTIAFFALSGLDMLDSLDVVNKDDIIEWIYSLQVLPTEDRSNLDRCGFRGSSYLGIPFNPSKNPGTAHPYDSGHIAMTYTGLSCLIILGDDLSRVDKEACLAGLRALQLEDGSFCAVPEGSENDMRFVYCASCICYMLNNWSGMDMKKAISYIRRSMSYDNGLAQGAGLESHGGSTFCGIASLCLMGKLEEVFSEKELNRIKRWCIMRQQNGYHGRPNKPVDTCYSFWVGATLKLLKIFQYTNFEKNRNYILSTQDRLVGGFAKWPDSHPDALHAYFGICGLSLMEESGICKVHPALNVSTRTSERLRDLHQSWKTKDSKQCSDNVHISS
Method in brief: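 Recombinant GGTase I activity measured by a modified Temple et al. method, with dansyl-peptide substrates (dansyl-GCVLS and dansyl-GCVLL listed for the FTase/GGTase I assays); fluorescence change followed over time on a microplate reader. Test compound run in duplicate at multiple concentrations, three independent experiments; IC50 obtained from concentration-response curves.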

RPMI-8226 myeloma cells [1] = experiment: Cellular assays: Rap1a immunoblot and intracellular lambda light chain ELISA; assay type: cell-based
RPMI-8226 myeloma cells [2] = experiment: H-Ras immunoblot; assay type: cell-based; details: RPMI-8226 cells, 48 h
[3] = concentrations as high as 100 μM, data not shown

Recombinant FTase, sequence (Q02293 whole entry, one chain of several): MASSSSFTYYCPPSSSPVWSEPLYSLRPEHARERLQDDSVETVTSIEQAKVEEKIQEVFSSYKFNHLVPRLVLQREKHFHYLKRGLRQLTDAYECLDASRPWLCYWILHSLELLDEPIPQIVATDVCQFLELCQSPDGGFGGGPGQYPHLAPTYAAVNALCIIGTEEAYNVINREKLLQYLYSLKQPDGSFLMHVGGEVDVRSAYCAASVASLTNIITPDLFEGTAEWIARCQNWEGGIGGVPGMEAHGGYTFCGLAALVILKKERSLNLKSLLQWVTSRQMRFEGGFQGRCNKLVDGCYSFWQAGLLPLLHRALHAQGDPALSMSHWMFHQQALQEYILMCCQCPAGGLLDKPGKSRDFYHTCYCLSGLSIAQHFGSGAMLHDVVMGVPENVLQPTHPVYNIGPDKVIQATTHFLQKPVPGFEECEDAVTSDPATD

Structure (SMILES)	FTase inhibitory activity (Recombinant FTase)	GGTase I inhibitory activity (Recombinant GGTase I; [3])	Effect on H-Ras farnesylation (prenylation) (RPMI-8226 myeloma cells [2])	other results
CC(C)=CCC/C(C)=C\CCC(=O)NCCC(P(=O)([O-])[O-])P(=O)([O-])[O-].[Na+].[Na+].[Na+].[Na+] [Compound 2i, Disodium (1-[bis(sodiooxy)phosphoryl]-3-[(4Z)-5,9-dimethyldeca-4,8-dienamido]propyl)phosphonate]	no inhibitory activity was observed	no inhibitory activity was observed	None of these compounds (2g, 2h, 2i, 2e, 2d) disrupted H-Ras farnesylation	Times less potent than triazole 1 (RPMI-8226 myeloma cells [1]; by LEC): approximately 17 times
CC(C)=CCC/C(C)=C\CC(=O)NCCC(P(=O)([O-])[O-])P(=O)([O-])[O-].[Na+].[Na+].[Na+].[Na+] [Compound 2g, Disodium (1-[bis(sodiooxy)phosphoryl]-3-[(3Z)-4,8-dimethylnona-3,7-dienamido]propyl)phosphonate]	no inhibitory activity was observed	no inhibitory activity was observed	None of these compounds (2g, 2h, 2i, 2e, 2d) disrupted H-Ras farnesylation	Fold increase in GGDPS inhibitor activity with respect to 2c (RPMI-8226 myeloma cells [1]; Figure 3B, Rap1a immunoblot): 10 fold
CC(C)=CCC[C@H](C)CC(=O)NCCC(P(=O)([O-])[O-])P(=O)([O-])[O-].[Na+].[Na+].[Na+].[Na+] [Compound 2d, Disodium (1-[bis(sodiooxy)phosphoryl]-3-[(3S)-3,7-dimethyloct-6-enamido]propyl)phosphonate]	no inhibitory activity was observed	no inhibitory activity was observed	None of these compounds (2g, 2h, 2i, 2e, 2d) disrupted H-Ras farnesylation	
CC(C)=CCC[C@@H](C)CC(=O)NCCC(P(=O)([O-])[O-])P(=O)([O-])[O-].[Na+].[Na+].[Na+].[Na+] [Compound 2e, Disodium (1-[bis(sodiooxy)phosphoryl]-3-[(3R)-3,7-dimethyloct-6-enamido]propyl)phosphonate]	no inhibitory activity was observed	no inhibitory activity was observed	None of these compounds (2g, 2h, 2i, 2e, 2d) disrupted H-Ras farnesylation	Fold more potent than S-isomer 2d (RPMI-8226 myeloma cells [1]; cellular assays): 10 fold
CC(C)=CCC/C(C)=C\C(=O)NCCC(P(=O)(O)O)P(=O)(O)O [Compound 2c]				inhibition at 100 µM (Recombinant FTase; read-out: FTase inhibitory activity): < 30%
CC(C)=CCCC(=O)NCCC(P(=O)([O-])[O-])P(=O)([O-])[O-].[Na+].[Na+].[Na+].[Na+] [Compound 2j, Disodium (1-[bis(sodiooxy)phosphoryl]-3-(5-methylhex-4-enamido)propyl)phosphonate]			lack of effect	
CC(C)=CCC/C(C)=C/C(=O)NCCC(P(=O)([O-])[O-])P(=O)([O-])[O-].[Na+].[Na+].[Na+].[Na+] [Compound 2b, Disodium (1-[bis(sodiooxy)phosphoryl]-3-[(2E)-3,7-dimethylocta-2,6-dienamido]propyl)phosphonate]			disrupted H-Ras farnesylation	GGTase I inhibitory activity (Recombinant GGTase I): no inhibitory activity
CC(C)=CCC/C(C)=C/CCC(=O)NCCC(P(=O)([O-])[O-])P(=O)([O-])[O-].[Na+].[Na+].[Na+].[Na+] [Compound 2h, Disodium (1-[bis(sodiooxy)phosphoryl]-3-[(4E)-5,9-dimethyldeca-4,8-dienamido]propyl)phosphonate]	no inhibitory activity was observed	no inhibitory activity was observed	None of these compounds (2g, 2h, 2i, 2e, 2d) disrupted H-Ras farnesylation	
